Source: PubChem
The list is not random: actives were taken first. Their share in the collection is about 11%.
Lmaj promast: Leishmania major promastigote growth inhibition. AID 1063. inhibition, % at 10 µM. Leishmania major promastigotes, resazurin fluorescence viability. 9% of 200,000 active;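 further: promastigotes grown with compound for 44 hours at 28 °C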
G6PDH counter: inhibits Leuconostoc G6PDH, flagging false hits in G6PDH-based assays; inhibition, % at 5 µM; Purified L. mesenteroides G6PDH, diaphorase/resazurin coupled fluorescence, 45 min; 0.12% of 200,000 active
WT yeast gro inh: growth inhibition of WT yeast, mitochondrial fusion screen; mitochondrial fusion phenotypic screen, WT strain; inhibition, % at 10 µM; 2.1% of 190,000 active; AID 1362; in the data active means inhibition above about 58%; tested in S. cerevisiae
Diaph inh CS: inhibits diaphorase or chemically oxidizes, flagging diaphorase assay artifacts; diaphorase resazurin-to-resorufin fluorescence, NADH, 16 min; bacterial (C. kluyveri) enzyme, not human; inhibition, % at 20 µM; 0.69% of 190,000 active; AID 1217;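 active means primary screen inhibition at 20 µM above a set limit, cut at about 50% in these data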
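Test system: bacterial diaphorase enzyme (C. kluyveri); Quantity: 0.14 U/mL diaphorase, enzyme working solution; Times: reaction incubation of 16 min at room temperature; Measured by: fluorescence of resorufin formed from resazurin, Ex 544/Em 590 nm; Benchmarks: positive control minus NADH, DMSO neutral control.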
Diaph act CS: counter-screen for diaphorase-based assays: diaphorase activators and chemical reducers; Diaphorase/resazurin coupled assay, resorufin fluorescence, 16 min; active compounds read high; 1 = vehicle wells, 0 = NADH-free wells; activation factor at 20 µM; 0.005% of 190,000 active; AID 1229;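 active means diaphorase activity raised at least twofold by the compound at 20 µM; inactive means activation factor below 2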
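Material: bacterial diaphorase enzyme (C. kluyveri); amount: enzyme 0.07 U/mL final; reagent: NADH substrate 0.114 mM plus resazurin dye 0.1 mM, final; doses: single compound dose of 20 µM, 1% DMSO final; timing: 16 min enzyme reaction, ambient temperature; measured by: fluorescence of resorufin, 544 nm excitation, 590 nm emission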
Hits are given with their value; - = inactive; . = not tested or not shown. Unless noted, no stated cut-off is given here; in the data, active means inhibition above about 50%; inactive means the rest.

SMILES	Lmaj promast	G6PDH counter	WT yeast gro inh	Diaph inh CS	Diaph act CS
O=C(Oc1ccccc1C(=O)Nc1ccccc1)c1ccccc1Br	-	-	-	-	-
CCOC(=O)C1CCCN(c2cc(NCCCO)c([N+](=O)[O-])c3nonc23)C1 (centres undefined)	-	-	-	-	-
COCCN(C(=O)CSc1nc2ccccc2c(=O)n1CC(C)C)c1c(N)n(Cc2ccccc2)c(=O)[nH]c1=O	-	-	-	-	-
COc1ccc(NC(=O)Cn2nnc(C(=O)Nc3ccccc3C)c2N)cc1	-	-	-	-	-
Cc1ccc2nc(SCC(=O)c3ccc4c(c3)OCO4)[nH]c2c1	83.7	-	-	-	-
N=C1C(=O)OCC1c1ccccc1NC(=O)c1ccccc1 (centres undefined)	-	-	-	-	-
COc1ccc(C(C(=O)NC2CCCCC2)N(C(=O)c2ccccn2)c2cccnc2)cc1 (centres undefined)	-	-	-	.	.
CCOC(=O)C1(CCc2ccccc2)CCN(Cc2ccc(O)cc2)CC1	95.4	-	-	-	-
O=C(O)c1cc2c([nH]c1=O)CCCC2	-	-	-	-	-
CCn1c(NC(C)=O)nc2ccccc21	-	-	-	-	-
O=C(C1CCN(S(=O)(=O)c2cccc3cccnc23)CC1)N1CCN(C2CCCC2)CC1	-	-	-	-	-
Cc1cc(C(=O)COC(=O)c2ccc(CO)cc2)c(C)n1CC1COc2ccccc2O1 (centres undefined)	54.5	-	-	-	-
Cn1cccc1Cc1nnc(SCC(=O)Nc2cccc(F)c2)n1-c1ccc(F)cc1	-	-	-	-	-
COc1ccc(C(=O)COc2ccccc2C(=O)Nc2ccccc2)cc1	-	-	-	-	-
COc1cc(/C(C)=N/NC(=O)CSc2nncn2C)ccc1OCc1ccccc1Cl	73	-	-	-	-
O=C(N/N=C/c1ccc(-c2ccccc2[N+](=O)[O-])o1)c1cccnc1	95	-	-	59	-
Cc1cc(C(=O)CN2C(=O)C(=O)N(Cc3ccccc3)C2=O)c(C)n1CC1COc2ccccc2O1 (centres undefined)	-	-	-	-	-
CCN(CC)CC(O)COCCC12CC3CC(CC(C3)C1)C2 (centres undefined)	93	-	-	-	-
O=C(Cc1cc(=O)[nH][nH]1)N/N=C/c1cccc(Cl)c1Cl	-	-	-	-	-
O=c1c(-c2ccccc2)c(O)nc(SCCN2CCOCC2)n1-c1ccccc1	-	-	-	-	-
Cc1ccc([N+](=O)[O-])cc1-c1ccc(/C=N\n2nnnc2N)o1	51	-	-	-	-
Cc1cc(C)c2c(-n3cccc3)c(C(=O)NNS(=O)(=O)c3ccc(Cl)cc3)sc2n1	-	-	-	-	-
CCOc1ccc2c(c1)C(c1ccc(C)cc1)=NNC(c1ccc(OC)cc1)=N2	-	-	-	-	-
Cc1ccc(NC(=O)c2c(-c3c(F)cccc3Cl)noc2C)cc1F	-	-	-	-	-
COc1ccc2cc(C(=O)Nc3ccc(O)cc3)sc(=O)c2c1OC	100	-	-	-	-
SMILES	Lmaj promast	G6PDH counter	WT yeast gro inh	Diaph inh CS	Diaph act CS
Cc1noc(C)c1C(=O)NC(C)c1ccc(Cl)cc1Cl (centres undefined)	-	-	-	-	-
CNC(=O)COC(=O)c1cc(-c2ccccc2)nn1-c1ccccc1	-	-	-	-	-
CCc1nc2c(c(=O)c3ccccc3n2C)c(=O)n1CCc1ccc(OC)cc1	-	-	-	-	-
Cc1ccccc1C(=O)N1CCN=C1SCc1ccc([N+](=O)[O-])cc1	-	-	-	-	-
COCCCNC(=O)/C(C#N)=C/c1cccc(NC(=O)c2ccccc2Cl)c1	75.0	-	-	-	-
O=C(O)c1cccc(Nc2nc(C(F)(F)F)nc3ccccc23)c1	-	-	-	-	-
CC(C)NCC(O)COc1ccc(Br)cc1 (centres undefined)	-	-	-	-	-
CN(C)CCCN(Cc1ccccc1)C(=S)Nc1ccc(SC(F)F)cc1	100	-	-	-	-
COc1ccc(S(=O)(=O)Nc2ccc(F)c(Cl)c2)cc1OC	-	-	-	-	-
CCc1ccc(NC(=O)N(Cc2cccnc2)Cc2ccco2)cc1	90.3	-	-	-	-
Cc1ccc(NC(C)C(=O)N/N=C/c2ccc([N+](=O)[O-])s2)cc1 (centres undefined)	100	-	-	-	-
O=C(N=Nc1c(O)n(Cc2ccccc2)c2ccccc12)c1ccc(O)cc1	90.7	-	-	-	-
CC(C)C(=O)Nc1nnc(CSCc2ccccc2F)s1	91	-	-	-	-
COc1c(C)cc(C(=O)C2CCCN(C(=O)CCc3scnc3C)C2)cc1C (centres undefined)	-	-	-	-	-
Cn1cnnc1SCc1ccc(C(=O)N=Nc2c(O)n(Cc3ccc(Cl)cc3)c3ccccc23)cc1	98.6	-	-	-	-
O=C(Nc1ccccc1Cl)Nc1cccnc1Cl	-	-	-	-	-
Clc1ccc(-c2n[nH]c3c2CCCC3)cc1	-	-	62	-	-
CCCC(NCC(O)COc1ccc(-c2ccccc2)cc1)c1ccccc1 (centres undefined)	82	-	-	-	-
Cc1ccc2[nH]c(=O)c(CN(CCCN(C)C)C(=S)NCCc3ccccc3)cc2c1	76	-	-	-	-
CCN(c1ccccc1)S(=O)(=O)c1ccc(Cl)c(NC(=O)CSc2ncn[nH]2)c1	-	-	-	-	-
CCc1c(C)c(C#N)c2nc3ccccc3n2c1Cl	101	-	-	-	-
C=CC[n+]1ccc(/C=C2\C=Cc3cc(C)ccc3N2CC)c2ccccc21	100	-	87	-	-
O=C(CN1CCCCCCC1)N/N=C/c1ccc(F)c(F)c1	97	-	-	-	-
CCOC(=O)c1ccc(NC(=O)N2CCN(c3cccc(OC)c3)CC2)cc1	-	-	-	-	-
CC(C)OC(=O)CSc1nnc(-c2cnccn2)n1-c1ccccc1	-	-	-	-	-
SMILES	Lmaj promast	G6PDH counter	WT yeast gro inh	Diaph inh CS	Diaph act CS
C=CCOc1ccccc1CNCc1ccc(F)cc1	57	-	-	-	-
CC(=O)c1ccccc1NS(C)(=O)=O	-	-	-	-	-
COc1ccc(OC)c(NC(=O)CN(c2ccc(C)cc2)S(=O)(=O)c2c(C)noc2C)c1	74.7	-	-	-	-
O=C(O)/C=C/C(=O)Nc1ccccc1SC(F)(F)F	-	-	-	-	-
CN1/C(=C\C=Nc2ccc3ccccc3c2)C(C)(C)c2ccccc21	88	-	77	-	-
CC1=C(CC(=O)c2ccc(Cl)cc2)C(=O)c2ccccc2C1=O	-	56.0	-	-	-
OCC1(CCc2ccccc2)CCN(Cc2cccn2-c2cccnc2)CC1	61	-	-	-	-
O=C(O)c1cccc(-c2ccc(/C=N/NC(=O)c3cccnc3)o2)c1	-	-	-	-	-
